Each structure is given as a SMILES string.

Consider 20 compounds from ChEMBL document CHEMBL3870334, “Synthesis, anticancer, and docking studies of salicyl-hydrazone analogues: A novel series of small potent tropomyosin receptor kinase A inhibitors” (Bioorg Med Chem, 2017).

The nature of experiment [1]: Cytotoxicity against human A549 cells assessed as reduction in cell proliferation measured after 48 hrs by SRB assay. Type of experiment: functional, cell-based. As to conditions: A549, 48 h. The method, boiled down: (§1)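 SRB assay of net cell proliferation after continuous 48 h exposure to test compound. Inhibition is expressed as a percentage of non-treated controls. Samples were run in triplicate, and the mean IC50 (concentration giving 50% inhibition of proliferation) was calculated. Doxorubicin served as positive control.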

Experiment [2] in a line: Cytotoxicity against human SK-MEL-2 cells assessed as reduction in cell proliferation measured after 48 hrs by SRB assay. Type of experiment: functional, cell-based. The conditions noted are these: SK-MEL-2, 48 h. The method, boiled down:
as §1

The nature of experiment [3]: Cytotoxicity against human HCT15 cells assessed as reduction in cell proliferation measured after 48 hrs by SRB assay. The conditions noted are these: HCT-15, 48 h. In kind it is functional, cell-based. A digest of the protocol:
as §1

Experiment [4] can be described thus: Cytotoxicity against human SKOV3 cells assessed as reduction in cell proliferation measured after 48 hrs by SRB assay. Type of experiment: functional, cell-based. As to conditions: SK-OV-3, 48 h. A digest of the protocol:
as §1

Experiment [5] in a line: Cytotoxicity against human MIAPaCa2 cells assessed as reduction in cell proliferation measured after 48 hrs by SRB assay. Type of experiment: functional, cell-based. The conditions noted are these: MIA PaCa-2, 48 h. The method, boiled down: as §1
The target of experiment [6] is T1, High affinity nerve growth factor receptor (Homo sapiens, UniProt P04629). Kind of experiment: Inhibition of TrkA (unknown origin). A digest of the protocol: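 Purified TrkA, biotinylated substrate peptide and inhibitor were preincubated 15 min at 25°C, then 100 µM ATP was added. After 30 min, Eu-cryptate anti-phosphotyrosine antibody (1 µM) and streptavidin-XL665 (125 nM) were added for 1 h. HTRF read at 320 nm excitation, 620/665 nm emission ratio. IC50 from % inhibition across 12 serial dilutions (0.03~10000 nM).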
Target sequence in this assay (P04629 whole entry): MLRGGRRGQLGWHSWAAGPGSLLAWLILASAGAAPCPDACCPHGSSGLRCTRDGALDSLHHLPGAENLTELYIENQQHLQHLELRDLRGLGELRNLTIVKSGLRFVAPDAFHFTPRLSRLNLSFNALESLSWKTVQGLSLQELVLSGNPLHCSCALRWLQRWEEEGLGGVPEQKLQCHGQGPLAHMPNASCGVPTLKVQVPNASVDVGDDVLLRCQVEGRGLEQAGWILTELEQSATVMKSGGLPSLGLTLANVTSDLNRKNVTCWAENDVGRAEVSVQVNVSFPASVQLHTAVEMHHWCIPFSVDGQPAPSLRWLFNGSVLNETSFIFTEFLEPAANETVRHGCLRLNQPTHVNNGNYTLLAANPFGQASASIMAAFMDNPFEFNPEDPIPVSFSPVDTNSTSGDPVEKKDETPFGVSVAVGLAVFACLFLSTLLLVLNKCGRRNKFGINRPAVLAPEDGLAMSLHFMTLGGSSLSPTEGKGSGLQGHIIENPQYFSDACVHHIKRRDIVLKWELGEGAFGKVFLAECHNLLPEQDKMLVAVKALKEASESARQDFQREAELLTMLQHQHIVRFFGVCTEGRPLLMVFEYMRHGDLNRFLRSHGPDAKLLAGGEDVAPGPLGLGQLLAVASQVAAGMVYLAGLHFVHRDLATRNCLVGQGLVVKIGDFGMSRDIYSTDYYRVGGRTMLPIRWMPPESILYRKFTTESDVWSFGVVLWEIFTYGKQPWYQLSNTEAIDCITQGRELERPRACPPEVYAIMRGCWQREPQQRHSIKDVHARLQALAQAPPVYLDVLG

Experiment [7] deals with T1, High affinity nerve growth factor receptor. The experiment in a line: Inhibition of human N- terminal GST-tagged TrkA cytoplasmic domain (436 to 790 residues) expressed in baculovirus infected sf21 cells at 1 uM using biotinylated peptide substrate incubated for 15 mins followed by addition of ATP measured after 30 mins by TR-FRET assay relative to control.
Target sequence in this assay (P04629 33-796 limits assumed): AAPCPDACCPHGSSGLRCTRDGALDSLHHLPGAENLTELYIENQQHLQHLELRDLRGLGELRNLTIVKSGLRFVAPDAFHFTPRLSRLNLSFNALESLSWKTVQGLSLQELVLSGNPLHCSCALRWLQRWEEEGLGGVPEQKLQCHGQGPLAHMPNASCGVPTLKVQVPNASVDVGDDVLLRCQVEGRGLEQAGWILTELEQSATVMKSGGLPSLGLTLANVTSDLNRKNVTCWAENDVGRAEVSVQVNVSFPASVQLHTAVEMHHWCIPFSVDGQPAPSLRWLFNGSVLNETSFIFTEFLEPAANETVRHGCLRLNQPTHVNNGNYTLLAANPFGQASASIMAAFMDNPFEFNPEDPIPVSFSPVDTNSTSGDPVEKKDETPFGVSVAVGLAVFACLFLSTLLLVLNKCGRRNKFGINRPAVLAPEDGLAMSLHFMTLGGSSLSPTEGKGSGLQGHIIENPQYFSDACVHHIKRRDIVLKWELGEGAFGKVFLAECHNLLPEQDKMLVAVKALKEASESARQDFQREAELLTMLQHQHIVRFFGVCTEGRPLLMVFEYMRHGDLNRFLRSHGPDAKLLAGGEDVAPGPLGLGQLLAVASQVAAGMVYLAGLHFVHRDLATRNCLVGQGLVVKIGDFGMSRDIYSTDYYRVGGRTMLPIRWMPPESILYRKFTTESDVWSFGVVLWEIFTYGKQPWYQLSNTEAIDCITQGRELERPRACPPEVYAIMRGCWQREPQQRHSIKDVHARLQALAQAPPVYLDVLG
Experiment [8] shares this target. The experiment in a line: Inhibition of human N- terminal GST-tagged TrkA cytoplasmic domain (436 to 790 residues) expressed in baculovirus infected sf21 cells using biotinylated peptide substrate incubated for 15 mins followed by addition of ATP measured after 30 mins by TR-FRET assay.
Target sequence in this assay (P04629 whole entry): as the sequence (P04629 whole entry) above
Experiment [9] has the same target. The experiment in a line: Inhibition of TrkA (unknown origin) by ELISA.
Target sequence in this assay (P04629 whole entry): as above
Experiment [10] shares this target. Kind of experiment: Inhibition of human TrkA expressed in human U2OS cells assessed as inhibition of NGF-induced response measured after 1 hr by beta-galactosidase assay. In kind it is cell-based.
Target sequence in this assay (P04629 whole entry): as above

For `O=C(N/N=C/c1ccccc1)c1ccccc1O`, the IC50 in experiment [1] was 2.78 µM; in experiment [2], 9.77 µM; in experiment [3], 21.3 µM; in experiment [4] it was 5.94 µM; in [5], 2.46 µM.

In experiment [6], `Oc1ccc(Nc2nc(-c3ccccc3O)nc3ccccc23)cc1` registered an IC50 of 0.303 µM.

As for `O=C(N/N=C/c1ccc(O)c(O)c1)c1ccccc1O`, the IC50 in experiment [1] was 3.15 µM; in [2] it was 8.86 µM; in experiment [3] it was 10 µM; in experiment [4], 9.14 µM; in [5] it was 4.74 µM; in experiment [8], 2.54 µM. This compound showed an inhibition in [7] of 92.9%.

The compound `Cn1cc(/C=C2\C(=O)Nc3cccnc32)c2ccccc21` returned an inhibition in [7] of over 99%.

Compound `CC1(C)C[C@H](c2cc(F)ccc2F)N(c2ccn3ncc(NC(=O)c4cnccn4)c3n2)C1` came in with an IC50 in [9] of 0.002 µM.

For the compound `CN(C)c1ccc(/C=N/NC(=O)c2ccccc2O)cc1`, the concentration for half-maximal inhibition (IC50) came to 21.5 µM in experiment [1]; 19.3 µM in experiment [2]; 38.4 µM in experiment [3]; 18.5 µM in experiment [4]; 20.7 µM in experiment [5].

With `Nc1ccc(Cc2cccc(NC(=O)N3CCN(c4ccccc4)C3=O)c2)cn1`, it took 0.02 µM to reach half-maximal inhibition in experiment [6] (IC50).

Turning to `O=C(N/N=C/c1ccccc1[N+](=O)[O-])c1ccccc1O`, the IC50 in experiment [1] is 23.2 µM; in [2], 19.4 µM; in experiment [3] it was 34.6 µM; in [4], 19.6 µM; in experiment [5] it was 14 µM.

Turning to `CCc1ncc(C(=O)C2CC([C@@H](C)CO)c3ncncc32)cc1NC(=O)Cc1ccc(C(F)(F)F)cc1` (some centres not stated), the IC50 in experiment [10] was found to be 0.013 µM.

Regarding `O=C(N/N=C/c1ccc(Cl)cc1)c1ccccc1O`, the half-inhibitory concentration (IC50) turned out to be 22.2 µM in [1]; 14.3 µM in experiment [2]; 20.9 µM in experiment [3]; 9.83 µM in experiment [4]; 7.19 µM in experiment [5]. This compound registered an inhibition in [7] of 6.92%.

Take `COc1ncc(C(=O)C2CC(C(C)C)c3ncncc32)cc1NC(=O)Nc1cc(Cl)cc(Cl)c1` (configuration not stated): the IC50 in experiment [10] stood at 0.048 µM.

As for `O=C(N/N=C/c1ccc(O)cc1)c1ccccc1O`, the 50% inhibitory concentration (IC50) in experiment [1] came to 2.86 µM; in experiment [2] it was 5.46 µM; in experiment [3] it was 8.6 µM; in experiment [4], 9.1 µM; in experiment [5] it was 1.18 µM. In addition, in [7], the inhibition turned out to be 20.6%.

Regarding `COc1cccc2c1C(=O)c1c(O)c3c(c(O)c1C2=O)C[C@@](O)(C(=O)CO)C[C@@H]3O[C@H]1C[C@H](N)[C@H](O)[C@H](C)O1` [DOXORUBICIN], the IC50 in experiment [1] was 0.021 µM; in [2], 0.001 µM; in experiment [3], 0.872 µM; in experiment [4] it was 0.074 µM; in experiment [5], 0.049 µM.

In the case of `O=C(N/N=C/c1ccc(O)c(O)c1O)c1ccccc1O`, the IC50 was determined as 7.16 µM in experiment [1]; 1.84 µM in experiment [2]; 3.71 µM in experiment [3]; 1.96 µM in experiment [4]; 2.21 µM in experiment [5]; 0.38 µM in [8]. The inhibition in experiment [7] turned out to be 90.9%.

As for `Cc1ccc(/C=N/NC(=O)c2ccccc2O)cc1`, the IC50 was 6.74 µM in experiment [1]; 13.1 µM in experiment [2]; 26.9 µM in experiment [3]; 9.81 µM in experiment [4]; 4.45 µM in experiment [5]. The inhibition in experiment [7] is 3.7%.

Consider `COc1ccc(/C=N/NC(=O)c2ccccc2O)c(OC)c1`, for which the IC50 in experiment [1] came to 31.3 µM; in [2] it was 19.6 µM; in experiment [3] it was 25.7 µM; in experiment [4], 14.5 µM; in [5], 11.3 µM. Also, the inhibition in experiment [7] turned out to be 7.61%.

Take `COc1ccc(/C=N/NC(=O)c2ccccc2O)cc1`: the half-maximal inhibitory concentration (IC50) is 12.9 µM in experiment [1]; 15.2 µM in [2]; 28.1 µM in experiment [3]; 14.4 µM in experiment [4]; 8.64 µM in [5].

The compound `COc1ccccc1/C=C/C(=O)Nc1nc(N)n(-c2ccccc2)n1` gave an IC50 in experiment [6] of 0.027 µM.

Regarding `O=C(N/N=C/c1ccc([N+](=O)[O-])cc1)c1ccccc1O`, the half-maximal inhibitory concentration (IC50) turned out to be 8.72 µM in experiment [1]; 9.34 µM in experiment [2]; 22.7 µM in [3]; 8.8 µM in experiment [4]; 6.73 µM in experiment [5].

As to `O=C(N/N=C/c1ccc(O)cc1O)c1ccccc1O`, the concentration for half-maximal inhibition (IC50) in [1] turned out to be 2.46 µM; in experiment [2], 1.43 µM; in [3], 0.89 µM; in experiment [4], 0.87 µM; in experiment [5], 0.48 µM; in experiment [8], 0.232 µM. This compound also gave an inhibition in experiment [7] of 92.4%.
